This is a sample that favours compounds with a hit; in the whole collection about 2.2% have one here.
NR2E3 ag-1 = inhibitors of NR2E3-RetCOR corepressor binding, primary screen, NR2E3 agonist project, biochemical, TR-FRET, GST-NR2E3, biotin-RetCOR; 1536-well; inhibition of corepressor binding, % at 4.78 µM; AID 2300, 2010; hit rate 0.12% among 320,000; Photoreceptor-specific nuclear receptor (Homo sapiens), Q9Y5X4;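 active means percent inhibition above the cutoff of mean plus 3 SD of all tested compounds, set per screening campaign, cut at about 20% in these data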;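 further: 0% = DMSO wells and 100% = biotin wells as full block of FRET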
Target sequence (Q9Y5X4 whole entry, looked up): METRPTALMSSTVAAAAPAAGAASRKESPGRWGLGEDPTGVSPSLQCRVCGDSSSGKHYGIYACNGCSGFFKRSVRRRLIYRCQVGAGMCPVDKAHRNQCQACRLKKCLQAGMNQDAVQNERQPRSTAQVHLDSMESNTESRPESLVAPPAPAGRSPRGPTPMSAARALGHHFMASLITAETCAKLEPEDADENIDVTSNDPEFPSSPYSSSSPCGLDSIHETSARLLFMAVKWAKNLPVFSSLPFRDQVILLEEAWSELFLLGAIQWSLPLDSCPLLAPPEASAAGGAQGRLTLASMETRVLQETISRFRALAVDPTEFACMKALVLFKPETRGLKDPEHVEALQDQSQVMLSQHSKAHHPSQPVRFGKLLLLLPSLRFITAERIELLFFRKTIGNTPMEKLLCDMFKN
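Format: 1536-well format; test system: GST-NR2E3 and biotin-RetCOR proteins; read-out basis: percent inhibition of TR-FRET ratio; timing: 5 h incubation at 4 °C; detection: time-resolved FRET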
Jurkat NFkB inh = inhibitors of induced NF-kB luciferase reporter, primary screen, TCR NF-kB activation inhibitor project, cell-based, luminescence, uHTS. Jurkat, PMA/ionomycin-induced NF-kB luciferase reporter. inhibition, % at 4 µM. hit rate 0.53% among 330,000. AID 435003, 2010; in the data active means inhibition above about 50%
NR2E3 ag-2 = NR2E3 agonists in two-hybrid cells, primary screen, cell-based, luminescence, CHO-S, Gal4-NCOR/VP16-NR2E3. Photoreceptor-specific nuclear receptor (Homo sapiens), Q9Y5X4. luciferase. inhibition of corepressor binding, % at 3.98 µM. hit rate 0.35% among 360,000. AID 602229, 2012;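 active means inhibition above the mean of all tested compounds plus 3 SD, cut at about 70% in these data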;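 further: 0% = DMSO with NR2E3 transfected cells and 100% = cells lacking NR2E3 construct; higher means lower luciferase signal from less NR2E3 corepressor binding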
FGF22 binding = binders of human FGF22 protein, primary screen, FGF22 synaptogenesis inhibitor project, biophysical, thermal shift, single point; recombinant FGF22 thermal shift, SYPRO orange fluorescence; percent of sucrose octasulfate shift, DMSO zero; AID 651658, 2012; Fibroblast growth factor 22 (Homo sapiens), Q9HCT0; hit rate 1.5% among 340,000; activity (Tm shift, normalised), % at 9.99 µM;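 active means mean Tm shift, scaled 0 neutral to 100 positive control, at about 1.3% or above, every replicate too, limit read from the data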
697 NFkB inh = inhibitors of PMA/ionomycin-induced NF-kB reporter, 697 cells, primary screen, B-cell NF-kB inhibitor project, cell-based, luminescence, uHTS; hit rate 0.33% among 330,000; AID 435022, 2010; 697 B-cell NF-kB luciferase reporter, 16 h; inhibition, % at 4 µM; in the data active means inhibition above about 35%
miR122 inh = miR-122 Renilla sensor signal increase in Huh7, primary screen, miR-122 inhibitor project, cell-based, single point, plate reader. Huh7 miR-122 Renilla luciferase sensor, 48 h; neutral wells = 0, positive control = 100. activation (reporter increase), % at 12.5 µM. hit rate 0.3% among 340,000;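 active means mean replicate activation score at least 90 and every replicate individually at or above 90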;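 further: higher luciferase means less miR-122 activity so hits act as miR-122 inhibitors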
* hit, by the source's call; nt = no result shown; ! = not confirmed by another sample; [ ] = dose if it differs, or a comment.

SMILES	NR2E3 ag-1	Jurkat NFkB inh	NR2E3 ag-2	FGF22 binding	697 NFkB inh	miR122 inh
CC(=O)c1c(O)ccc2c(-c3ccccc3)cc(=O)oc12	9	4	-29	nt	21	nt
CC1(C)CC(=O)C=C(c2ccc(-c3ccc4[nH]ccc4c3)cc2)C1=O	nt	nt	-76	0	nt	10
COc1ccc(-c2ccc3n(c2=O)C[C@@H]2[C@@H](CO)[C@H](C(=O)NC4Cc5ccccc5C4)N[C@H]32)cc1	nt	nt	nt	0	nt	-4[16.7 µM]
COc1ccc(C(=O)C[n+]2cc(-c3ccc(OC)cc3)n3c2CCCC3)cc1	1	37	-7	43*!	-19	-4
O=C(NCCO)C(=O)c1c(-c2ccc(Cl)cc2)cc2ccccn12	1	-7	-9	44*	-11	nt
CCCC#Cc1cnc2c(c1)C(=O)N([C@@H](C)CO)C[C@H](C)[C@@H](CN(C)C(=O)c1ccccc1)O2	nt	nt	nt	0	nt	11[16.7 µM]
O=C(NN1C(=O)C2C(C1=O)C1C=CC2C12CC2)c1cccnc1 (configuration not stated)	1	4	-9	44*	3	nt
N/C(=N\OC(=O)CCCOc1ccccc1)c1ccc([N+](=O)[O-])cc1	2	2	-26	43*	-18	-5
COc1ccccc1CNC(=O)C[C@@H]1C[C@H]2c3cc(NS(C)(=O)=O)ccc3O[C@H]2[C@@H](CO)O1	nt	nt	nt	0	nt	-4[16.7 µM]
O=C1Nc2ccccc2C1=Nc1ccc(-c2nnc3n2CCCCC3)cc1	2	1	-33	43*	11	0
CC(=O)c1ccc(N2CCN(C(=S)Nc3ccc(Oc4ccccc4)cc3)CC2)cc1	-4	42	37	16*	-25	1
Cc1ccccc1CN1N=C(/C=C/c2ccccc2)CCC1=O	1	10	13	45*	-14	6
CCCCCCCCOC(=O)c1nc(Cl)c(Cl)c(N)c1Cl	-1	-5	15	1.5*	-30	-5
Cc1ccc(CC(=O)N(Cc2ccccc2)c2ccccn2)cc1	0	2	1	0	7	118*
COCC(=O)N(C)C[C@H]1Oc2cc(C#CC(C)(C)O)ccc2S(=O)(=O)N([C@@H](C)CO)C[C@H]1C	nt	nt	nt	0	nt	nt
CN1C(=O)[C@H]2[C@@H](c3ccc(F)cc3)N3C(=O)c4ccccc4NC(=O)[C@@]3(C)[C@H]2C1=O	7	-2	-32	nt	17	95*
C[C@]12CC[C@@H]3c4ccc(O)cc4[C@@H](O)C[C@H]3[C@@H]1CC[C@@H]2O	5	2	nt	nt	-9	nt
C[C@@H]1CN([C@@H](C)CO)C(=O)c2cc(C#C[C@@H](C)O)cnc2O[C@@H]1CN(C)C(=O)CC1CC1	nt	nt	nt	0	nt	2[16.7 µM]
COCC(=O)N1[C@H](CN(C)C(=O)c2ccccc2)[C@@H](c2ccccc2)[C@@H]1CO	nt	nt	nt	nt	nt	14[16.7 µM]
O=C(NC(=S)Nc1ccc(CN2CCCCC2)cc1)c1ccco1	-1	-14	-6	43*	-25	3
O=C(CN1CCCCC1)NC(=O)NC1CCCC1	1	-16	-5	43*	-18	nt
CC(Sc1nc2ccccc2c(=O)n1CCCN1CCOCC1)C(=O)N1CCc2ccccc21 (configuration not stated)	nt	nt	8	44*	nt	nt
O=C(O)C1CSC(c2ccc(O)c([N+](=O)[O-])c2)N1 (configuration not stated)	nt	nt	-39	0	nt	nt
C[C@@H]1CN([C@H](C)CO)C(=O)c2ccccc2-c2ccccc2CO[C@@H]1CN(C)Cc1ccc(C(F)(F)F)cc1	nt	nt	nt	0	nt	nt
